Results from different studies.
Target: Mitogen-activated protein kinase 12 (MAPK12, Homo sapiens, UniProt P53778)
Residues used in one study (P53778 1-367): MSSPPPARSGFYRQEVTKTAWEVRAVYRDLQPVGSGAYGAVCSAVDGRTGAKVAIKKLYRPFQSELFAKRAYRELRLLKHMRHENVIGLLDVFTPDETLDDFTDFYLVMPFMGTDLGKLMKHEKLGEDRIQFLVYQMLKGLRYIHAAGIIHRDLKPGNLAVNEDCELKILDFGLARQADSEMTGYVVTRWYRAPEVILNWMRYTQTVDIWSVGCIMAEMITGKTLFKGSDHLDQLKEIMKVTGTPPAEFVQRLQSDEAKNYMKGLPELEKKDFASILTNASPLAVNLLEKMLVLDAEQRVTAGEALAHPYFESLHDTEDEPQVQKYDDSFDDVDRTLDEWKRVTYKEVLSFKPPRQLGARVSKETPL

SMILES	test	setting	quantity	result
COc1cc2ncnc(Nc3ccc(Oc4ccccc4)c(C)c3C)c2cc1OC	enzyme activity, inhibitor	1 µM	inhibition	2%
Cn1nc(C(F)(F)F)cc1-c1cnc(N2CCc3cc(S(=O)(=O)Nc4c(F)cc(Cl)cc4F)cc(N4CCCC4=O)c32)nc1	cell-free assay, competition with immobilised ligand	1 µM	remaining binding	83%
COc1cc(Nc2cnc(C#N)c(O[C@H](C)CN(C)C)n2)ncc1-c1cnn(C)c1	enzyme activity, inhibitor, radiometric	10 µM	remaining activity	109%
CC(C)(C)c1nc2c(s1)c1nc(N)ncc1c1ccc(NS(=O)(=O)c3c(F)cccc3F)c(F)c12	enzyme activity, inhibitor, radiometric	1 µM	remaining activity	100%
Nc1nc(Nc2ccccc2)sc1C(=O)c1c(F)cccc1F	enzyme activity, inhibitor	10 µM	remaining activity	77%
CC1CCCN1c1nccc(-c2cnn3ncccc23)n1 (stereo not shown)	binding	1 µM	remaining binding	90%
CCOC(=O)c1cc2cc(-c3cc(C(=O)NCc4ccc(C(=O)O)cc4)nn3C)ccc2[nH]1	cell-free assay, competition with immobilised ligand	0.1 µM	remaining binding	77%
Oc1ccc(-c2nc(-c3ccncc3)c(-c3ccc(F)cc3)[nH]2)cc1	cell-free assay	0.5 µM	remaining signal	102%
CCOc1cc(-c2nncn2C)ccc1Nc1ncc2cc(C)nc(NCC(C)(C)C)c2n1	enzyme activity, inhibitor, FRET	1 µM	inhibition	< 15%
CCN(CC)CCNC(=O)c1c(C)[nH]c(/C=C2\C(=O)Nc3ccc(F)cc32)c1C	enzyme activity, inhibitor	0.3 µM	inhibition	-10%
O=C(Nc1cnn(-c2csc(C(=O)NC3COC3)c2)c1)Nc1c(F)cccc1Cl	enzyme activity, inhibitor	5 µM	remaining activity	98.3%
CCCS(=O)(=O)Nc1ccc(F)c(C(=O)c2c[nH]c3ncc(-c4ccc(Cl)cc4)cc23)c1F	enzyme activity, inhibitor	1 µM	inhibition	< 10%
CN1CC(Oc2cnc(C#N)cc2-c2ccn3nc(NC(=O)C4CC4)cc3c2)C1	enzyme activity, inhibitor	1 µM	inhibition	-1%
Cc1ccc(Nc2nccc(N(C)c3ccc4c(C)n(C)nc4c3)n2)cc1S(N)(=O)=O	enzyme activity, inhibitor	10 µM	inhibition	-5%
O=C(NC[C@@H]1[C@H]2CN(C(=O)OCc3cc(C(F)(F)F)cc(C(F)(F)F)c3)C[C@@H]12)c1ccc2[nH]nnc2c1	cell-free assay, competition with immobilised ligand	1 µM	remaining binding	100%
COc1cc(/C=C/C(=O)CC(=O)/C=C/c2ccc(O)c(OC)c2)ccc1O	enzyme activity, inhibitor	1 µM	activity vs control	101%
Cc1cc(NC(=O)c2cccc3cc(-c4cccc5[nH]nc(N)c45)ccc23)ccc1F	enzyme activity, inhibitor	0.1 µM	activity vs control	83%
CNC(=O)Nc1ccc2c(c1)CC[C@@]21OC(=O)N(CC(=O)N(Cc2ccc(F)cc2)[C@@H](C)C(F)(F)F)C1=O	cell-free assay, competition with immobilised ligand	1 µM	remaining binding	63%
O=C1NC(=O)c2cc(Nc3ccc(F)cc3)c(Nc3ccc(F)cc3)cc21	cell-free assay	0.5 µM	remaining signal	93.6%
N#CC1(c2ccccn2)CCN(Cc2cc(C(=O)N3CCCC3)c(=O)n3ccccc23)CC1	cell-free assay, competition with immobilised ligand	1 µM	remaining binding	100%
CNC(=O)c1cc(Oc2ccc(NC(=O)Nc3ccc(Cl)c(C(F)(F)F)c3)cc2)ccn1	cell-free assay	0.5 µM	remaining signal	94.2%
CCN(CC)c1ccc(C2=NNC(=O)CC2C)cc1[N+](=O)[O-] (stereo not shown)	enzyme activity, inhibitor	10 µM	remaining activity	104%
NS(=O)(=O)c1cc(NC(=O)Cc2ccccc2)ccc1Oc1cccc(Cl)c1	cell-free assay, competition with immobilised ligand	1 µM	remaining binding	100%
CC(C)(C)C(=O)c1sc(NC2CCCCC2)nc1N	enzyme activity, inhibitor	10 µM	remaining activity	89%
Cc1c(NC(=O)c2cc(C(N)=O)nc3cc(F)ccc23)c(C(F)(F)F)nn1Cc1ccc(C(C)(C)C)cc1	cell-free assay, competition with immobilised ligand	1 µM	remaining binding	56%
Nc1ncnc2occ(-c3ccc(NC(=O)Nc4cc(C(F)(F)F)ccc4F)cc3)c12	cell-free assay, inhibitor	20 µM	remaining signal	0.5%
Cn1c(=O)n(-c2ccc(C(C)(C)C#N)cc2)c2c3cc(-c4cnc5ccccc5c4)ccc3ncc21	enzyme activity, inhibitor	10 µM	remaining activity	101%
CC(=O)C1=C(C)N(c2cccc(C(F)(F)F)c2)C(=O)N[C@@H]1c1ccc(C#N)nc1	cell-free assay, competition with immobilised ligand	1 µM	remaining binding	77.4%
